Laboratory results reported in ChEMBL document CHEMBL3616394 (Eur J Med Chem, 2015).
Active and inactive are the calls of the source. The rule behind the calls is not given here.

Columns and labels:
[1] = molecular target: T1, Neuronal acetylcholine receptor; alpha3/beta4 (Rattus norvegicus) (UniProt P04757+P12392); experiment: Agonist activity at recombinant rat alpha3beta4 nAChR expressed in HEK293 cells at 300 uM after 30 min by FLIPR potential blue assay; format: cell-based
Summary of the method: (§1)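 Stable rat α3β4 HEK293 cells were loaded with FMP dye (0.5 mg/ml) in Krebs-HEPES buffer, pH 7.4, for 30 min at 37 °C. For antagonist runs, the test compound was included in the dye buffer and EC70-EC80 ACh was then added. Fluorescence was read at ex 525/em 565 nm, 20 s before and 70 s after ligand addition, and ΔFU taken. Runs were done in duplicate, at least three times.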

[2] = molecular target: Neuronal acetylcholine receptor; alpha4/beta4 (Rattus norvegicus, UniProt P09483+P12392); experiment: Displacement of [3H]epibatidine from rat alpha4beta4 nACHR expressed in HEK293 cells after 4 hrs by scintillation counting assay; format: cell-based; conditions: for pKi: hek293
Sequence of Neuronal acetylcholine receptor; alpha4/beta4 (P09483 whole entry): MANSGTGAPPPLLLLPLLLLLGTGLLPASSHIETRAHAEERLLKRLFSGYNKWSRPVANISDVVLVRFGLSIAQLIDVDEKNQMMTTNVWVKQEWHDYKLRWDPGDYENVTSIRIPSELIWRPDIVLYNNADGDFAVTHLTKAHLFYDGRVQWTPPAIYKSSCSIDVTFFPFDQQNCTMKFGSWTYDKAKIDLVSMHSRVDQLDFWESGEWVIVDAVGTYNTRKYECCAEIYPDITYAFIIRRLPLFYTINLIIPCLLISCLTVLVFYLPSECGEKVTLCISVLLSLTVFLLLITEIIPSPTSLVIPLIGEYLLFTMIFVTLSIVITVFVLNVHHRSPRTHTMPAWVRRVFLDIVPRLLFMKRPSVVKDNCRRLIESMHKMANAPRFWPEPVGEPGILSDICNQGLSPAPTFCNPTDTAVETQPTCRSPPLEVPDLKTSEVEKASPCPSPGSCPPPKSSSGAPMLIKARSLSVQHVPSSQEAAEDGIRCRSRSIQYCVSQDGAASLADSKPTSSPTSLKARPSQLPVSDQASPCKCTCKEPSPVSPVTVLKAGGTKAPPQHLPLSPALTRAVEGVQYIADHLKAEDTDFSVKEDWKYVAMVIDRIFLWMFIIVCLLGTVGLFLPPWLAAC
Sequence of Neuronal acetylcholine receptor; alpha4/beta4 (P12392 whole entry): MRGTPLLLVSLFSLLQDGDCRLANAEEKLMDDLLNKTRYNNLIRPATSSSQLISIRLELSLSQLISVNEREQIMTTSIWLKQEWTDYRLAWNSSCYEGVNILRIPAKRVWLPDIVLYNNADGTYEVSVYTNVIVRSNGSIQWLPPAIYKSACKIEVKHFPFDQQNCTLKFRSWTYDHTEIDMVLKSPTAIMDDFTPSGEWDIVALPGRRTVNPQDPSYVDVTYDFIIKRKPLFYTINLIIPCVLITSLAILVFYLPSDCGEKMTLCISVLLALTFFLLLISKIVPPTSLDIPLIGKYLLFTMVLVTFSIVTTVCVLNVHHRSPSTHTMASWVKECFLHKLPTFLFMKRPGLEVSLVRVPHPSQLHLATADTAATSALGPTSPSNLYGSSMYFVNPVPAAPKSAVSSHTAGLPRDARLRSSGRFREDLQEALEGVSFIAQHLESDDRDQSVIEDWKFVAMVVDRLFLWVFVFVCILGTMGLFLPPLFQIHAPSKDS

[3] = molecular target: T2, Neuronal acetylcholine receptor subunit alpha-4/beta-2 (Mus musculus) (UniProt Q9ERK7+O70174); experiment: Agonist activity at recombinant mouse alpha4beta2 nAChR expressed in HEK293 cells at >=100 uM after 30 min by FLIPR potential blue assay; format: cell-based
T2 sequence (O70174 31-629 partner limits assumed): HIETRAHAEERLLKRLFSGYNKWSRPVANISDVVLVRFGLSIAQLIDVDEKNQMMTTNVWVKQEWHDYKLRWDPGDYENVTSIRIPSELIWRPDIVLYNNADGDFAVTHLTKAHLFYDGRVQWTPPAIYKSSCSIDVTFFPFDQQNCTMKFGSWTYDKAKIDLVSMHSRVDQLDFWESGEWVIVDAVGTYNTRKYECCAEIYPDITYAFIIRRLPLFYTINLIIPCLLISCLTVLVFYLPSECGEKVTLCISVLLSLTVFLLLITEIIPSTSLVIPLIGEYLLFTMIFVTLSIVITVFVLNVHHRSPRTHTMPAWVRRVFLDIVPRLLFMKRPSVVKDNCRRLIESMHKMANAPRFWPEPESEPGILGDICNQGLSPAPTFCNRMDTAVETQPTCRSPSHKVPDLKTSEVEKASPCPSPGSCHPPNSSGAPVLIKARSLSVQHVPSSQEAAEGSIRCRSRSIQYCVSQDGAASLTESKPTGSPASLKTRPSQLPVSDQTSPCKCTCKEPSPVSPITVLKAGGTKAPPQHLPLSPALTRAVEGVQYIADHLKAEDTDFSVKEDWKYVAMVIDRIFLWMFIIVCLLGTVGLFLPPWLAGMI
T2 sequence (Q9ERK7 26-501 limits assumed): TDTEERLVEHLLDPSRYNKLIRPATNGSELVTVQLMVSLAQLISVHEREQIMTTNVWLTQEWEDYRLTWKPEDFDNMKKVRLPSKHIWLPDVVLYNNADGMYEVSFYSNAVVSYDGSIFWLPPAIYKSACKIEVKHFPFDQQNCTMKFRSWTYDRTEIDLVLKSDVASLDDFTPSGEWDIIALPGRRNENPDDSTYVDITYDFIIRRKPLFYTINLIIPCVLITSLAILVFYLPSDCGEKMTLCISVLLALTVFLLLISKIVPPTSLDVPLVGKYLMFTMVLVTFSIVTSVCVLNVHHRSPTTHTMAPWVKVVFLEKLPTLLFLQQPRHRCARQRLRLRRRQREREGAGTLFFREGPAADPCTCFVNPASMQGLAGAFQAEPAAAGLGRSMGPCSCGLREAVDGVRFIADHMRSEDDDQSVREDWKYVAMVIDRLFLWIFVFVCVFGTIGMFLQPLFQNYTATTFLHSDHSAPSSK
Summary of the method: (§2)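 FLIPR membrane potential (FMP) dye assay on α4β2-HEK293T cells. Cells were washed in Krebs buffer (pH 7.4) and loaded with dye (0.5 mg/ml) for 30 min at 37 °C. Emission at 565 nm with excitation at 525 nm was read 20 s before and 70 s after ligand addition. Response was the ΔFU between maximal levels. Duplicate wells, at least three experiments.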

[4] = molecular target: Neuronal acetylcholine receptor; alpha3/beta4 (Rattus norvegicus, UniProt P04757+P12392); experiment: Displacement of [3H]epibatidine from rat alpha3beta4 nACHR expressed in HEK293 cells after 4 hrs by scintillation counting assay; format: cell-based; conditions: for pKi: hek293
Sequence of Neuronal acetylcholine receptor; alpha3/beta4 (P04757 whole entry): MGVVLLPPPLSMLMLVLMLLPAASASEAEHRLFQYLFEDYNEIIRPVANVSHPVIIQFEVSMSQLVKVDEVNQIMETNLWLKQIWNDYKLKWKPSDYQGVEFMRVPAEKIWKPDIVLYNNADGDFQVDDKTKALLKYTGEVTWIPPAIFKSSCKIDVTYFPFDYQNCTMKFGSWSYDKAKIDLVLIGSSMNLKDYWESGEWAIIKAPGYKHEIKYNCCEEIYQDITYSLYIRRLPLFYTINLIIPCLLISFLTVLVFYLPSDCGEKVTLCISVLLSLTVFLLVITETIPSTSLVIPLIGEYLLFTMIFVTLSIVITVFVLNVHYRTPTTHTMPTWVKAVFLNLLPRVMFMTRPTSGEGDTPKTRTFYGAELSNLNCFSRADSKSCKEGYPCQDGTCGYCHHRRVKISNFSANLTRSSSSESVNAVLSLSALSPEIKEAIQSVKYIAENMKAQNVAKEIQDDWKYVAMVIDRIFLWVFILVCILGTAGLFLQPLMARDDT
Sequence of Neuronal acetylcholine receptor; alpha3/beta4 (P12392 whole entry): as the sequence (P12392 whole entry) above

[5] = molecular target: T3, Neuronal acetylcholine receptor; alpha4/beta2 (Rattus norvegicus, UniProt P09483+P12390); experiment: Displacement of [3H]epibatidine from rat alpha4beta2 nAChR expressed in HEK293 cells after 4 hrs by scintillation counting assay; format: cell-based
T3 sequence (P09483 whole entry): as the sequence (P09483 whole entry) above
T3 sequence (P12390 whole entry): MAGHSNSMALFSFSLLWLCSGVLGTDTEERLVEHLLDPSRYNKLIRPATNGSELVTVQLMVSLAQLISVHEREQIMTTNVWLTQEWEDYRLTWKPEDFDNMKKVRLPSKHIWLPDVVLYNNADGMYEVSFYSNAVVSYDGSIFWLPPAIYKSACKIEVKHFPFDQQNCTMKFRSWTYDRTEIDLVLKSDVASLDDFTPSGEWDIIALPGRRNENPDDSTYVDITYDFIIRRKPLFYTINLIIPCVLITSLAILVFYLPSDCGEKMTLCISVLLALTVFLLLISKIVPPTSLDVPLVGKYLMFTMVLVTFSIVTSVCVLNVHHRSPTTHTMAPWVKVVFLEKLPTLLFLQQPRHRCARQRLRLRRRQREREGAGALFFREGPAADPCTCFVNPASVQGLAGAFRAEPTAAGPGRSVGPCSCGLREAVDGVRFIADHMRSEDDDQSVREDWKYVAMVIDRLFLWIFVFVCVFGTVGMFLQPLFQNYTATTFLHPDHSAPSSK

[6] = molecular target: Neuronal acetylcholine receptor subunit alpha-4/beta-2 (Mus musculus, UniProt O70174+Q9ERK7); experiment: Antagonist activity at recombinant mouse alpha4beta2 nAChR expressed in HEK293 cells assessed as inhibition of acetylcholine-induced effect after 30 min by FLIPR potential blue assay; format: cell-based
Sequence of Neuronal acetylcholine receptor subunit alpha-4/beta-2 (Q9ERK7 whole entry): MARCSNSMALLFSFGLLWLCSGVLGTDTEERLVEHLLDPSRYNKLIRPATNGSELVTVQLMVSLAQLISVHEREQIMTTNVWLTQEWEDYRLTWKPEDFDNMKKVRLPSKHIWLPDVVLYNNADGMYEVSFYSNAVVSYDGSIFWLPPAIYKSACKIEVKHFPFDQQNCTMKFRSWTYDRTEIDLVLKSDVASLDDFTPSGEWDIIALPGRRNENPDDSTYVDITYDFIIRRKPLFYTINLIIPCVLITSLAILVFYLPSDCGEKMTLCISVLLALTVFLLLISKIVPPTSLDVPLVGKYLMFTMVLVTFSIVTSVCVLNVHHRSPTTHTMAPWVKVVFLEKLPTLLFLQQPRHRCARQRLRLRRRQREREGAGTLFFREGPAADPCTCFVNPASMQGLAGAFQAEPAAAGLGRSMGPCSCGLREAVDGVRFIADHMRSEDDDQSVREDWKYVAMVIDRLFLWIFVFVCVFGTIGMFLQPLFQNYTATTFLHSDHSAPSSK
Sequence of Neuronal acetylcholine receptor subunit alpha-4/beta-2 (O70174 whole entry): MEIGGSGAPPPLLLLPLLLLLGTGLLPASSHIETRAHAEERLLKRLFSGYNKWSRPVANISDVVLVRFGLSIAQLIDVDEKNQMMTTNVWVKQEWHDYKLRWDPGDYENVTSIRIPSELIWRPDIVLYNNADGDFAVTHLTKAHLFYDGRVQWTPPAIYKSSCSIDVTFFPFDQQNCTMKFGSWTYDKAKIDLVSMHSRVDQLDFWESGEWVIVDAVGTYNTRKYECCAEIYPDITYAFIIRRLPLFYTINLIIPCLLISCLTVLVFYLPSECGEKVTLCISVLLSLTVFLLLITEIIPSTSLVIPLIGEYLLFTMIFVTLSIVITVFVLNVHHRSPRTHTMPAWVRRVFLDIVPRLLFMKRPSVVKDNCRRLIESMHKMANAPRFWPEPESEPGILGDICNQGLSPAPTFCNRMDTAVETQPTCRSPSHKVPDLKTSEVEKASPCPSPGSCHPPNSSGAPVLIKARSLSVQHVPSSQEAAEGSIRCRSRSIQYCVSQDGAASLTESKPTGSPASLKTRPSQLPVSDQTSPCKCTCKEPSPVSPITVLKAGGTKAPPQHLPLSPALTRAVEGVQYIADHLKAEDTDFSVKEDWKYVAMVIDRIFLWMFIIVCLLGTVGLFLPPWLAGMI
Summary of the method: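 FMP dye assay on α4β2-HEK293T cells. Antagonist was dissolved in the dye-loading Krebs buffer (pH 7.4) and preincubated 30 min at 37 °C. EC70–EC80 ACh was then added as final agonist. 565 nm emission was read before and after addition, and inhibition curves were built from ΔFU at eight concentrations. IC50 fitted; duplicate, at least three experiments.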

[7] = molecular target: T1, Neuronal acetylcholine receptor; alpha3/beta4 (Rattus norvegicus); experiment: Antagonist activity at recombinant rat alpha3beta4 nAChR expressed in HEK293 cells assessed as inhibition of acetylcholine-induced effect at >=100 uM after 30 min by FLIPR potential blue assay; format: cell-based; summary of the method: as §1
[8] = molecular target: T3, Neuronal acetylcholine receptor; alpha4/beta2; experiment: Agonist activity at rat (alpha4)3(beta2)2 nAChR expressed in Xenopus oocyte by two electrode voltage-clamp electrophysiology assay
Summary of the method: (§3)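 Xenopus laevis oocytes were injected with about 25 ng total cRNA for rat α4 and β2. The α4:β2 ratio was 1:4 for (α4)2(β2)3 and 10:1 for (α4)3(β2)2. Oocytes were kept at 15-18 °C and recorded 2-5 days later, clamped at -60 mV. Peak currents were taken across 10 nM-10 mM agonist, with 10 min washes between applications. Currents were normalised on the same oocyte to ACh, 300 µM at (α4)2(β2)3 and 1 mM at (α4)3(β2)2.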

[9] = molecular target: Neuronal acetylcholine receptor; alpha4/beta2 (Rattus norvegicus) (UniProt P09483+P12390); experiment: Agonist activity at rat (alpha4)3(beta2)2 nAChR expressed in Xenopus oocyte by two electrode voltage-clamp electrophysiology assay relative to acetylcholine; summary of the method: as §3
[10] = molecular target: T3, Neuronal acetylcholine receptor; alpha4/beta2; experiment: Agonist activity at rat (alpha4)2(beta2)3 nAChR expressed in Xenopus oocyte by two electrode voltage-clamp electrophysiology assay; summary of the method: as §3
[11] = Binding affinity to Aplysia californica AChBP after 300 seconds by SPR biosensor analysis
[12] = molecular target: T3, Neuronal acetylcholine receptor; alpha4/beta2; experiment: Displacement of [3H]epibatidine from rat alpha4beta2 nAChR expressed in HEK293 cells after 4 hr by scintillation counting assay
[13] = molecular target: T2, Neuronal acetylcholine receptor subunit alpha-4/beta-2 (Mus musculus); experiment: Agonist activity at recombinant mouse alpha4beta2 nAChR expressed in HEK293 cells at >=30 uM after 30 min by FLIPR potential blue assay; format: cell-based; summary of the method: as §2
[14] = molecular target: T2, Neuronal acetylcholine receptor subunit alpha-4/beta-2 (Mus musculus); experiment: Agonist activity at recombinant mouse alpha4beta2 nAChR expressed in HEK293 cells at 300 uM after 30 min by FLIPR potential blue assay; format: cell-based; summary of the method: as §2

Row | SMILES | Ki [2] [µM] | Ki ([4]; read-out: Ki) [µM] | Ki [5] [µM] | also measured
1 | CNC(=O)OCCC(CCCc1ccccc1)N(C)C (stereo not drawn) | 30 | 100 | 11 | Activity [1]: Active; Activity [3]: Active
2 | Brc1cccc(CCN2CCCN(c3cccnc3)CC2)c1 | 1.9 | 0.78 | 0.13 | –
3 | CNC(=O)OCCC(C)N(C)Cc1ccccc1 (stereo not drawn) | 300 | 300 | 300 | –
4 | CC(CCOC(=O)N(C)C)N(C)CCCc1ccccc1 (stereo not drawn) | > 1000 | > 1000 | 300 | pKi [2]: < 3; pKi [4]: < 3
5 | C(=C\N1CCCN(c2cccnc2)CC1)/c1ccccc1 | 1.6 | 2.9 | 0.099 | IC50 [6]: 1.1 µM; inhibition [7]: inactive
6 | CC(CCOC(=O)N(C)C)N(C)CC(O)Cc1ccccc1 (stereo not drawn) | 100 | > 1000 | 500 | pKi [4]: < 3
7 | CNC(=O)OCCC(CCCCCc1ccccc1)N(C)C (stereo not drawn) | 4.5 | 50 | 2.7 | –
8 | c1ccc(CN2CCCN(c3cccnc3)CC2)cc1 | 3.4 | 2.6 | 0.104 | EC50 [8]: 7.9 µM; Rmax [9]: 6; EC50 [10]: 1.8 µM; Kd [11]: > 1 µM; pKd [11]: < 6
9 | CNC(=O)OCCC(CCCCc1ccccc1)N(C)C (stereo not drawn) | 30 | 100 | 3.6 | Activity [1]: Active; Activity [3]: Active
10 | c1ccc(CCCN2CCCN(c3cccnc3)CC2)cc1 | 3.8 | 3.8 | 0.082 | Kd [11]: > 1 µM; pKd [11]: < 6
11 | c1cncc(N2CCCNCC2)c1 | – | – | – | Ki [12]: 0.00072 µM
12 | CN1[C@@H](CC(=O)c2ccccc2)CCC[C@H]1C[C@H](O)c1ccccc1 [LOBELINE] | – | – | – | Kd [11]: 0.013 µM; pKd [11]: 7.9
13 | CN(C)C(=O)OCCC(COc1ccccn1)N(C)C (stereo not drawn) | 300 | 300 | 100 | –
14 | CN(C)C(=O)OCCC(CCC(O)c1ccccc1)N(C)C (stereo not drawn) | 6.7 | 5.9 | 30 | Ki ([4]; read-out: pKi (converted)): 6.03 µM
15 | CN(C)C(=O)OCCC(CCCc1ccccc1)N(C)C (stereo not drawn) | 4.9 | 13 | 1.9 | Activity [1]: Active; Activity [3]: Active
16 | CNC(=O)OCCC(C)N(C)CCCc1ccccc1 (stereo not drawn) | > 1000 | > 1000 | 50 | pKi [2]: < 3; pKi [4]: < 3
17 | CNC(=O)OCCC(C)N(C)CC(O)c1ccccc1 (stereo not drawn) | 300 | 1000 | 300 | –
18 | CNC(=O)OCCC(CCC(O)c1ccccc1)N(C)C (stereo not drawn) | 100 | > 300 | 100 | Ki ([4]; read-out: pKi (converted)): > 316 µM
19 | c1ccc(CCN2CCCN(c3cccnc3)CC2)cc1 | 2.4 | 3.4 | 0.11 | –
20 | CN(C)C(=O)OCCC(COc1ccc(F)cc1)N(C)C (stereo not drawn) | 100 | 300 | 500 | –
21 | CN(C)C(CCCCc1ccccc1)CCOc1nccn1C (stereo not drawn) | 3.7 | 8.3 | 0.76 | Activity [13]: Active
22 | Brc1ccc(N2CCCN(CCCc3ccccc3)CC2)cn1 | 1.5 | 2.2 | 0.82 | –
23 | c1ccc(CCCN2CCN(c3cccnc3)CC2)cc1 | 3.5 | 20 | 0.49 | Activity [1]: Active; Activity [3]: Active
24 | CN(C)C(=O)OCCC(CCCCc1ccccc1)N(C)C (stereo not drawn) | 4.4 | 11 | 1.1 | Activity [1]: Active; Activity [3]: Active
25 | CNC(=O)OCCC(C)N(C)CCc1ccccc1 (stereo not drawn) | 300 | 300 | 30 | –
26 | c1ccc(CN2CCN(c3cccnc3)CC2)cc1 | 100 | > 300 | 9.6 | Ki ([4]; read-out: pKi (converted)): > 316 µM
27 | c1ccc(CCN2CCN(c3cccnc3)CC2)cc1 | 8.9 | 8.2 | 0.56 | Activity [1]: Active; Activity [14]: Active
